Reference: ChEMBL document CHEMBL1131066, “2-Substituted aminopyrido[2,3-d]pyrimidin-7(8H)-ones. structure-activity relationships against selected tyrosine kinases and in vitro and in vivo anticancer activity” (J Med Chem, 1998)

Key:
C6 [1] = test: Weight change of C6 glioma tumor cells in mice at 5 mg/kg peroral dose, days 1-15 administration; type: functional, Mus musculus; details: route oral
Procedure, shortened: (§1)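 Tumor-bearing nude mice (NCr nu/nu, 18–22 g, 6–8 per group) were implanted in the right axilla with tumor fragments on day 0 and dosed by average cage weight. Vehicle was 50 mM sodium lactate pH 4.0, or 0.5% methyl cellulose suspension; cisplatin was given in saline. Host body weight change is given as the maximum treatment-related weight loss.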

A-431 [2] = test: Net reduction in tumor burden between first and last treatments in A431 cell tumors in mice at 20 mg/kg peroral dose, days 7-21 administration; type: functional; details: route oral
Procedure, shortened: (§2)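 NCr nu/nu nude mice (18–22 g, 6–8 per group, randomized) had tumor fragments, kept by serial passage in nude mice, implanted in the right axilla on day 0. Mice were dosed by average cage weight on the listed days, over a range from toxic to ineffective doses. Vehicle was 50 mM sodium lactate pH 4.0 or 0.5% methyl cellulose suspension. Net log cell kill was taken between first and last treatments.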

Mus musculus [3] = test: Net reduction in tumor burden between first and last treatments in PDGF-transfected fibroblast cells in mice at 9.5 mg/kg peroral dose, days 1-15 administration; details: route oral
COLO 205 [4] = test: Weight change of COLO 205 tumor cells in mice at 10 mg/kg peroral dose, days 14-28 administration; type: functional; details: route oral; procedure, shortened: as §1
HT-29 [5] = test: Net reduction in tumor burden between first and last treatments of HT-29 cell tumors in mice at 10.2 mg/kg peroral dose, days 15-29 administration; type: functional; details: route oral; procedure, shortened: as §2
Mus musculus [6] = test: Net reduction in tumor burden between first and last treatments of PDGF-transfected fibroblast cells in mice at 15 mg/kg peroral dose, days 1-15 administration; type: functional; details: route oral; procedure, shortened: as §2
HT-29 [7] = test: Difference in days for treated (T) and control (C) HT-29 cell tumors to reach 750 mg in mice at 10.2 mg/kg peroral dose, days 15-29 administration; type: functional; details: route oral
Procedure, shortened: (§3)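 Nude mice (NCr nu/nu), 18–22 g, 6–8 per group, randomized and implanted with serially passaged tumor fragments in the right axilla on day 0. Dosed by average cage weight. Vehicle was 50 mM sodium lactate buffer, pH 4.0, or a 0.5% methyl cellulose suspension for one compound. Cisplatin was given in saline. T − C is the difference in days for treated and control tumors to reach 750 mg.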

SK-OV-3 [8] = test: Difference in days for treated (T) and control (C) SK-OV-3 cell tumors to reach 750 mg in mice at 20.3 mg/kg peroral dose, days 20-34 administration; type: functional; details: route oral; procedure, shortened: as §3
C6 glioma = test: Difference in days for treated (T) and control (C) C6 glioma tumors to reach 750 mg in mice at 5 mg/kg peroral dose, days 1-15 administration; details: route oral
C6 [9] = test: Weight change of C6 glioma cell tumor in mice at 10 mg/kg peroral dose, days 1-15 administration; type: functional, organism-based; parameters: dose 10 mg/kg; procedure, shortened: as §1
Mus musculus [10] = test: Difference in days for treated (T) and control (C) PDGF-transfected fibroblast tumors to reach 750 mg in mice at 9.5 mg/kg peroral dose, days 1-15 administration; details: route oral
C6 [11] = test: Inhibition of C6 cell proliferation in sulforhodamine B assay; type: functional, cell-based, Rattus norvegicus; details: Rattus norvegicus, C6
Procedure, shortened: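 C6 rat glioma cells (F10 Ham's, 15% horse serum, 2.5% fetal calf serum) seeded and allowed 24 h to attach, then given serial 2-fold compound dilutions; 4 d at 37 °C, 5% CO2; growth read by sulforhodamine B staining. IC50; mean of two experiments, each in triplicate.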

COLO 205 [12] = test: Net reduction in tumor burden between first and last treatments of COLO 205 cell tumors in mice at 10 mg/kg peroral dose, days 14-28 administration; type: functional; details: route oral; procedure, shortened: as §2
MCF7 [13] = test: Net reduction in tumor burden between first and last treatments of MCF-7 cell tumors in mice at 12 mg/kg peroral dose, days 1-15 administration; type: functional; details: route oral; procedure, shortened: as §2
C6 [14] = test: C6 cell growth in soft agar with continuous treatment; type: functional, cell-based, Rattus norvegicus; details: Rattus norvegicus, C6
Procedure, shortened: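 C6 rat glioma cells (F10 Ham's with 15% horse serum, 2.5% fetal calf serum) exposed 3 days to a concentration series, then plated in soft agar with compound still present at the same concentration; colonies stained and counted after two weeks. IC50; mean of two experiments, each in duplicate.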

COLO 205 [15] = test: Difference in days for treated (T) and control (C) COLO 205 cell tumors to reach 750 mg in mice at 10 mg/kg peroral dose, days 14-28 administration; type: functional; details: route oral; procedure, shortened: as §3
Mus musculus [16] = test: Weight change of PDGF-transfected fibroblast cells in mice at 15 mg/kg peroral dose, days 1-15 administration; type: functional; details: route oral
Procedure, shortened: (§4)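 Nude mice (NCr nu/nu, 18–22 g, 6–8 per group) were randomized and implanted with serially passaged tumor fragments in the right axilla on day 0. Oral dosing was based on average cage weight, on the days stated, over a dose range from toxic to ineffective. Vehicle was 50 mM sodium lactate buffer, pH 4.0, or 0.5% methyl cellulose suspension. Host weight change is reported as maximum treatment-related loss.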

C6 [17] = test: Net reduction in tumor burden between first and last treatments of C6 glioma cell tumors in mice at 5 mg/kg peroral dose, days 1-15 administration; type: functional; details: route oral; procedure, shortened: as §2
MCF7 [18] = test: Difference in days for treated (T) and control (C) MCF-7 cell tumors to reach 750 mg in mice at 12 mg/kg peroral dose, days 1-15 administration; type: functional; details: route oral; procedure, shortened: as §3
SK-OV-3 [19] = test: Net reduction in tumor burden between first and last treatments of SK-OV-3 cell tumors in mice at 20.3 mg/kg peroral dose, days 20-34 administration; type: functional; details: route oral; procedure, shortened: as §2
NIH3T3/PDGF = test: Weight change of NIH3T3/PDGF cell tumors in mice at 9.5 mg/kg peroral dose, days 1-15 administration; details: route oral
A-431 [20] = test: Weight change of A431 cell tumor in mice at 20 mg/kg peroral dose, days 7-21 administration; type: functional; details: route oral; procedure, shortened: as §1
C6 [21] = test: Net reduction in tumor burden between first and last treatments of C6 glioma cell tumors in mice at 10 mg/kg peroral dose, days 1-15 administration; type: functional; details: route oral; procedure, shortened: as §2
MCF7 [22] = test: Weight change of MCF-7 tumor cells in mice at 12 mg/kg peroral dose, days 1-15 administration; type: functional, organism-based; parameters: dose 12 mg/kg; procedure, shortened: as §1
NIH3T3 [23] = test: Growth of NIH3T3 cell colonies in soft agar with discontinued treatment; type: functional, cell-based; details: Mus musculus
Procedure, shortened: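 PDGF-B-transfected NIH3T3 (NIH3T3/PDGF) cells exposed 3 days to a concentration series, washed free of inhibitor, plated in drug-free soft agar; colonies stained and counted after two weeks. IC50; mean of two experiments, each in duplicate.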

SK-OV-3 [24] = test: Weight change of SK-OV-3 cell tumors in mice at 20.3 mg/kg peroral dose, days 20-34 administration; type: functional; details: route oral; procedure, shortened: as §4
NIH3T3 [25] = test: Growth of NIH3T3 cell colonies in soft agar with continuous treatment; type: functional, cell-based; details: Mus musculus
Procedure, shortened: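 Soft agar cloning used PDGF-B-transfected NIH3T3 (NIH3T3/PDGF) cells. Cells were exposed 3 days to a concentration series, then plated in soft agar with the matching compound concentration kept present. Colonies were stained and counted after two weeks. IC50; mean of two experiments, each in duplicate.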

Mus musculus [26] = test: Difference in days for treated (T) and control (C) PDGF-transfected fibroblast tumors to reach 750 mg in mice at 15 mg/kg peroral dose, days 1-15 administration; type: functional; details: route oral; procedure, shortened: as §3
A-431 [27] = test: Difference in days for treated (T) and control (C) A431 cell tumors to reach 750 mg in mice at 20 mg/kg peroral dose, days 7-21 administration; type: functional; details: route oral; procedure, shortened: as §3
C6 [28] = test: Difference in days for treated (T) and control (C) C6 glioma cell tumors to reach 750 mg in mice at 10 mg/kg peroral dose, days 1-15 administration; type: functional; details: route oral; procedure, shortened: as §3
HT-29 [29] = test: Weight change of HT-29 tumor cells in mice at 10.2 mg/kg peroral dose, days 15-29 administration; type: functional; details: route oral; procedure, shortened: as §1

With `CCN(CC)CCOc1ccc(Nc2ncc3cc(-c4c(Cl)cccc4Cl)c(=O)n(C)c3n2)cc1` [PD-0166285] as the molecule, how does the Weight change (C6 [1]) read?
The Weight change was -0.1 g.

What about the Net cell kill (A-431 [2]) of the same molecule?
Its Net cell kill is -0.5 log10.

And the Net cell kill (Mus musculus [3])?
Its Net cell kill is -1.6 log10.

And the Weight change (COLO 205 [4])?
Its Weight change is -4 g.

And the Net cell kill (HT-29 [5])?
The Net cell kill was -0.2 log10.

And the Net cell kill (Mus musculus [6])?
The Net cell kill was -1.8 log10.

What about the T-C (HT-29 [7]) of the same molecule?
The T-C was 9.6 days.

What about the T-C (SK-OV-3 [8]) of the same molecule?
Its T-C is 10.6 days.

And the T-C (C6 glioma)?
Its T-C is 0.3 days.

What about the Weight change (C6 [9]) of the same molecule?
Its Weight change is “Weight gain”.

And the T-C (Mus musculus [10])?
Its T-C is 3.3 days.

What about the IC50 (C6 [11]) of the same molecule?
Its IC50 is 340 nM.

What about the Net cell kill (COLO 205 [12]) of the same molecule?
The Net cell kill was -0.7 log10.

And the Net cell kill (MCF7 [13])?
Its Net cell kill is -0.6 log10.

And the IC50 (C6 [14])?
Its IC50 is 120 nM.

And the T-C (COLO 205 [15])?
The T-C was 0.6 days.

And the Weight change (Mus musculus [16])?
Its Weight change is -0.4 g.

And the Net cell kill (C6 [17])?
The Net cell kill was -0.8 log10.

What about the T-C (MCF7 [18]) of the same molecule?
Its T-C is 1.1 days.

What about the Net cell kill (SK-OV-3 [19]) of the same molecule?
Its Net cell kill is -0.1 log10.

What about the Weight change (NIH3T3/PDGF) of the same molecule?
The Weight change was -4.1 g.

What about the Weight change (A-431 [20]) of the same molecule?
Its Weight change is -3.1 g.

What about the Net cell kill (C6 [21]) of the same molecule?
Its Net cell kill is -1 log10.

And the Weight change (MCF7 [22])?
The Weight change was “Weight gain”.

What about the IC50 (NIH3T3 [23]) of the same molecule?
Its IC50 is 10 nM.

And the Weight change (SK-OV-3 [24])?
Its Weight change is -4 g.

What about the IC50 (NIH3T3 [25]) of the same molecule?
The IC50 was 1.1 nM.

And the T-C (Mus musculus [26])?
The T-C was 2.2 days.

And the T-C (A-431 [27])?
The T-C was 3.7 days.

And the T-C (C6 [28])?
The T-C was 0.4 days.

What about the Weight change (HT-29 [29]) of the same molecule?
Its Weight change is 0 g.
